Test results reported in ChEMBL document CHEMBL1156237, “Antiviral activity of benzimidazole derivatives. II. Antiviral activity of 2-phenylbenzimidazole derivatives” (Bioorg Med Chem, 2010).
Activity calls are given as the source filed them. The rule behind the calls is not given here.

Experiments:
[1] = tested on: Human immunodeficiency virus 1; assay: Antiviral activity against HIV1 3B infected in human MT4 cells assessed as protection from virus-induced cytopathogenicity after 4 days by MTT method; assay type: functional, organism-based
How it was run: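 MT-4 cells, 1 × 10^4/well in RPMI with or without serial compound dilutions, infected with HIV-1 IIIB, 100 CCID50 (m.o.i. 0.01). Protection from virus-induced cytopathogenicity read by MTT.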

Human alphaherpesvirus 1 = assay: Antiviral activity against HSV1 KOS infected in african green monkey Vero cells after 3 days by plaque reduction assay; assay type: functional, organism-based; conditions: Human alphaherpesvirus 1, KOS, 72 h
How it was run: (§1)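 Plaque reduction assay. Vero 76 cells at 2 × 10^5/well, grown overnight to confluence in D-MEM with 10% FBS. Infected 2 h with 50–100 PFU/well, unadsorbed virus removed. Overlay of D-MEM with 1% inactivated FBS and 0.75% methylcellulose, with or without serial compound dilutions. Incubated at 37 °C for 3 days (HSV-1 KOS, CVB-2 Ohio-1) or 5 days (RSV A2). Fixed and stained with crystal violet in 50% ethanol; plaques counted; EC50 by linear regression.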

[2] = Cytotoxicity against human MT4 cells after 96 hrs by MTT assay; assay type: cell-based; conditions: MT4 cells
How it was run: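 Exponentially growing MT-4 cells at 1 × 10^5 cells/mL in RPMI-1640 with 10% FCS, exposed to serial compound dilutions at 37 °C, 5% CO2. Viability by MTT after 96 h; CC50 is the concentration reducing viability of mock-infected cells by 50%.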

[3] = tested on: Vesicular stomatitis virus; assay: Antiviral activity against VSV Indiana lab infected in african green monkey Vero cells after 2 days by plaque reduction assay; assay type: functional, organism-based
[4] = tested on: Bovine viral diarrhea virus 1; assay: Antiviral activity against Bovine viral diarrhea virus NADL infected in MDBK cells assessed as protection from virus-induced cytopathogenicity after 3 to 4 days by MTT method; assay type: functional, organism-based, Bovine viral diarrhea virus 1-NADL; conditions: Bovine viral diarrhea virus isolates and strains, MDBK
How it was run: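 Cytopathogenicity protection assay. MDBK cells at 3 × 10^4/well, grown overnight to confluence. Infected with BVDV NADL at m.o.i. 0.01 in MEM-E with 0.5% inactivated FBS, 1 mM Na pyruvate and 1% kanamycin. Serial compound dilutions added after 1 h. After 3–4 days at 37 °C, viability read by MTT; EC50 is the concentration giving 50% protection.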

Coxsackievirus B2 = assay: Antiviral activity against Human coxsackievirus B2 Ohio-1 infected in african green monkey Vero cells after 3 days by plaque reduction assay; assay type: functional, organism-based, Coxsackievirus B2 (strain Ohio-1); conditions: Enterovirus B, Vero, 72 h; how it was run: as §1
[5] = Cytotoxicity against african green monkey Vero cells; assay type: cell-based; conditions: chlorocebus sabaeus
How it was run: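 Vero 76 monolayers exposed to serial compound dilutions, run in parallel on the same 24-well plates as the plaque-reduction assays. CC50 is the concentration reducing viability of mock-infected cells by 50%.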

Poliovirus 1 = assay: Antiviral activity against Polio virus type1 Sabin strain Chat infected in african green monkey Vero cells after 2 days by plaque reduction assay; assay type: functional, organism-based, Human poliovirus 1 strain Sabin; conditions: Enterovirus C, 48 h
Yellow fever virus = assay: Antiviral activity against Yellow fever virus 17D infected in BHK cells assessed as protection from virus-induced cytopathogenicity after 3 to 4 days by MTT method; assay type: functional, organism-based
[6] = Cytotoxicity against BHK cells after 48 to 96 hrs by MTT assay; assay type: cell-based, Mesocricetus auratus; conditions: hamster
How it was run: (§2)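 Cell seeding: MDBK at 6 × 10^5 cells/mL in MEM-E with 10% horse serum and 1 mM Na pyruvate; BHK at 1 × 10^6 cells/mL in MEM-E with 10% FBS. Serial compound dilutions, 37 °C, 5% CO2. Viability of mock-infected cells by MTT after 48–96 h; CC50 is the concentration reducing viability by 50%.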

[7] = Cytotoxicity against MDBK cells after 48 to 96 hrs by MTT assay; assay type: cell-based, Bos taurus; conditions: cattle, MDBK cells; how it was run: as §2
[8] = tested on: Respiratory syncytial virus; assay: Antiviral activity against RSV A2 infected in african green monkey Vero cells after 5 days by plaque reduction assay; assay type: functional, organism-based; how it was run: as §1
Vaccinia virus = assay: Antiviral activity against Vaccinia virus Elstree-Lister infected in african green monkey Vero cells after 3 days by plaque reduction assay; assay type: functional, organism-based; conditions: Orthopoxvirus vaccinia, 72 h
[9] = human respiratory syncytial virus, A2, Vero, 120 h

Structure (SMILES) | Activity [1] | EC50 (Human alphaherpesvirus 1) | CC50 at 96 h [2] | Activity [3] | EC50 [4] | EC50 (Coxsackievirus B2) | CC50 [5] | EC50 (Poliovirus 1) | EC50 (Yellow fever virus) | CC50 [6] | CC50 [7] | EC50 [8, 9] | EC50 (Vaccinia virus) | EC50 ([8]; vero)
O=C(O)CCC(=O)Nc1ccc(-c2nc3cc(C(F)(F)F)ccc3[nH]2)cc1 | inactive | > 100 µM | > 100 µM | inactive | > 100 µM | > 100 µM | > 100 µM | > 100 µM | > 100 µM | > 100 µM | > 100 µM | – | – | –
O=C(CN1CCOCC1)Nc1ccc(-c2nc3ccccc3[nH]2)cc1 | inactive | > 100 µM | 100 µM | inactive | > 77 µM | > 100 µM | > 100 µM | > 100 µM | > 100 µM | > 100 µM | 77 µM | – | – | –
O=C(CN1CCCCC1)Nc1ccc(-c2nc3ccccc3[nH]2)cc1 | inactive | > 100 µM | 31 µM | inactive | 7 µM | 17 µM | > 100 µM | > 100 µM | > 31 µM | 31 µM | 18 µM | – | – | –
COc1c(C)c2c(c(O)c1C/C=C(\C)CCC(=O)O)C(=O)OC2 [MYCOPHENOLIC ACID] | – | > 13 µM | – | – | > 42 µM | > 13 µM | ≥ 13 µM | > 13 µM | > 100 µM | > 100 µM | – | 0.6 µM | – | –
CC(=O)Nc1ccc(-c2nc3ccccc3[nH]2)cc1 | inactive | > 100 µM | 100 µM | inactive | 90 µM | 87 µM | > 100 µM | > 100 µM | > 100 µM | > 100 µM | > 100 µM | – | – | –
O=C(CN1CCN(c2ccccc2)CC1)Nc1ccc(-c2nc3cc(C(F)(F)F)ccc3[nH]2)cc1 | inactive | > 100 µM | 0.9 µM | inactive | > 32 µM | > 100 µM | > 100 µM | > 100 µM | > 100 µM | > 100 µM | 32 µM | – | – | –
O=C(CN1CCOCC1)Nc1ccc(-c2nc3cc(C(F)(F)F)ccc3[nH]2)cc1 | inactive | > 100 µM | > 100 µM | inactive | > 100 µM | > 100 µM | > 100 µM | > 100 µM | > 86 µM | 86 µM | > 100 µM | – | – | –
C#C[C@@]1(O)[C@H](O)[C@@H](CO)O[C@H]1n1ccc(N)nc1=O [2'-ETHYNYL-D-CYTIDINE] | – | > 100 µM | ≥ 100 µM | – | 38 µM | 27 µM | > 100 µM | 23 µM | > 100 µM | > 100 µM | > 100 µM | > 100 µM | > 100 µM | –
O=C(CNC12CC3CC(CC(C3)C1)C2)Nc1ccc(-c2nc3cc(C(F)(F)F)ccc3[nH]2)cc1 | inactive | 45 µM | 15 µM | inactive | > 23 µM | > 45 µM | 45 µM | > 45 µM | > 18 µM | 18 µM | 23 µM | – | – | –
O=C(CN1CCCC1)Nc1ccc(-c2nc3ccccc3[nH]2)cc1 | inactive | > 100 µM | 40 µM | inactive | 10 µM | 11 µM | > 100 µM | 90 µM | 19 µM | 55 µM | 70 µM | – | – | –
NC(=O)c1ncn([C@@H]2O[C@H](CO)[C@@H](O)[C@H]2O)n1 [RIBAVIRIN] | – | > 100 µM | – | – | – | > 100 µM | > 100 µM | > 100 µM | > 100 µM | > 100 µM | > 100 µM | 7 µM | > 100 µM | –
O=C(Nc1ccc(-c2nc3cc(C(F)(F)F)ccc3[nH]2)cc1)Nc1ccc(-c2nc3cc(C(F)(F)F)ccc3[nH]2)cc1 | inactive | > 100 µM | > 100 µM | inactive | > 100 µM | > 100 µM | > 100 µM | > 100 µM | > 17 µM | 17 µM | > 100 µM | – | – | –
O=C(CN1CCCCC1)Nc1ccc(-c2nc3cc(C(F)(F)F)ccc3[nH]2)cc1 | inactive | > 31 µM | 6 µM | inactive | 2 µM | 9 µM | 31 µM | > 31 µM | > 12 µM | 12 µM | 6 µM | – | – | –
Nc1nc2c(ncn2COCCO)c(=O)[nH]1 [ACYCLOVIR] | – | 3 µM | > 100 µM | – | > 100 µM | > 100 µM | > 100 µM | > 100 µM | > 100 µM | > 100 µM | > 100 µM | > 100 µM | > 100 µM | –
C[C@@]1(O)[C@H](O)[C@@H](CO)O[C@H]1n1cnc2c(=O)[nH]c(N)nc21 [2'-B-METHYL-GUANOSINE] | – | > 100 µM | > 100 µM | – | – | 20 µM | > 100 µM | > 100 µM | 1.8 µM | 90 µM | > 100 µM | > 100 µM | > 100 µM | –
CN1CCN(CC(=O)Nc2ccc(-c3nc4cc(Cl)c(Cl)cc4[nH]3)cc2)CC1 | inactive | 51 µM | 11 µM | inactive | 4 µM | > 100 µM | > 100 µM | 89 µM | > 41 µM | 41 µM | 90 µM | – | 6 µM | –
Nc1ccc(-c2nc3cc(C(F)(F)F)ccc3[nH]2)cc1 | inactive | > 100 µM | 62 µM | inactive | 15 µM | 17 µM | > 100 µM | 47 µM | > 100 µM | 100 µM | 82 µM | – | – | –
O=C(CCl)Nc1ccc(-c2nc3cc(C(F)(F)F)ccc3[nH]2)cc1 | inactive | > 35 µM | 5 µM | inactive | > 17 µM | 24 µM | 35 µM | > 35 µM | > 22 µM | 22 µM | 17 µM | – | – | –
CCC(=O)Nc1ccc(-c2nc3ccccc3[nH]2)cc1 | inactive | > 100 µM | 35 µM | inactive | 47 µM | 9 µM | > 100 µM | 35 µM | > 100 µM | ≥ 100 µM | > 100 µM | – | – | –
O=c1cnn([C@@H]2O[C@H](CO)[C@@H](O)[C@H]2O)c(=O)[nH]1 (stereo in doubt; form 1) [6-AZAURIDINE] | – | – | – | – | – | – | – | > 20 µM | – | – | – | 1.2 µM | 11 µM | –
O=C(CN1CCSCC1)Nc1ccc(-c2nc3cc(C(F)(F)F)ccc3[nH]2)cc1 | inactive | > 100 µM | 6 µM | inactive | > 100 µM | > 100 µM | > 100 µM | > 100 µM | > 100 µM | > 100 µM | > 100 µM | – | – | –
O=c1cnn([C@@H]2O[C@H](CO)[C@@H](O)[C@H]2O)c(=O)[nH]1 (stereo in doubt; form 2) [6-AZAURIDINE] | – | > 20 µM | – | – | > 100 µM | > 20 µM | – | – | 26 µM | > 100 µM | > 100 µM | – | – | 1.2 µM
